Test results reported in ChEMBL document CHEMBL1124798, “Design of peptidomimetic delta opioid receptor antagonists using the message-address concept” (J Med Chem, 1990).
Where a SMILES comes first, the peptide text is derived from it. [ ]: non-standard residue; d: D form. The star is where a group is joined. Tyr(Nα,Nα-allyl2) = C=CCN(CC=C)[C@@H](Cc1ccc(O)cc1)C(=O)*; Aib = CC(C)(N)C(=O)O

The molecules below were run against Mu-type opioid receptor (Cavia porcellus) (UniProt P97266) (assay: Antagonist potency was determined as the ratio of [antagonist] to (IC50 ratio-1) for Opioid receptor mu 1). Settings: not given.
Mu-type opioid receptor (Cavia porcellus), sequence (P97266 whole entry): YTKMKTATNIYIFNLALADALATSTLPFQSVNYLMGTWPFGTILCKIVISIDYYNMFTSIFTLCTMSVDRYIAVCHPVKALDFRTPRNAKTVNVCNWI
Format: functional
Outline: (§1)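 Ke (nM) = [antagonist]/(IC50 ratio − 1). IC50 ratio is agonist IC50 with antagonist over the control IC50 in the same preparation. Antagonist preincubated 15 min. Agonists: DADLE in mouse vas deferens (δ); morphine (μ) and ethylketazocine (κ) in guinea pig ileum. n ≥ 3.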

C=CCN(CC=C)[C@@H](Cc1ccc(O)cc1)C(=O)NC(C)(C)C(=O)NC(C)(C)C(=O)N[C@@H](Cc1ccccc1)C(=O)N[C@@H](CC(C)C)C(=O)O ({Tyr(Nα,Nα-allyl2)}-[Aib][Aib]FL-OH) and Oc1ccc2c3c1O[C@H]1c4[nH]c5c(O)cccc5c4C[C@@]4(O)[C@@H](C2)N(CC2CC2)CC[C@]314 cannot be ordered by Ke: greater than 1670 nM for the first, greater than 111 nM for the second.

COc1cccc2c3c([nH]c12)[C@@H]1Oc2c(O)ccc4c2[C@@]12CCN(CC1CC1)[C@H](C4)[C@]2(O)C3 gave a Ke of 50 nM.

Each molecule was assayed against T1, Kappa-type opioid receptor (Cavia porcellus, UniProt P41144) (assay: Binding affinity was measured by the displacement of [3H]- EK in guinea pig brain membrane of Opioid receptor kappa 1). Settings: not given.
T1 sequence (P41144 whole entry): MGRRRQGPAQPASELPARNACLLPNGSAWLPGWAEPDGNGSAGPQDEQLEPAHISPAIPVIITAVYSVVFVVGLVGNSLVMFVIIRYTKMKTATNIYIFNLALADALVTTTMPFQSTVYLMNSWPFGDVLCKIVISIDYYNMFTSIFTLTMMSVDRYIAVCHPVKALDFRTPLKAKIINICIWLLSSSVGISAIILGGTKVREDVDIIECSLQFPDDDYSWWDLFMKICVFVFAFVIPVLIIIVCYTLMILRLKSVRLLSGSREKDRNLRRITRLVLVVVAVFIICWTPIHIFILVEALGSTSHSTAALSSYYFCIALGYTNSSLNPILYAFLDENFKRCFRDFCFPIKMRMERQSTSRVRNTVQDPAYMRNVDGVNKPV
Format: cell membranes
Outline: (§2)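 Radioligand displacement from guinea pig brain membranes, modified Werling method. μ sites: [3H]DAMGO. δ sites: [3H]DADLE with 1 μM DAMGO. κ sites: [3H]ethylketazocine with 1 μM DAMGO.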

Going from C=CCN(CC=C)[C@@H](Cc1ccc(O)cc1)C(=O)NC(C)(C)C(=O)NC(C)(C)C(=O)N[C@@H](Cc1ccccc1)C(=O)N[C@@H](CC(C)C)C(=O)O ({Tyr(Nα,Nα-allyl2)}-[Aib][Aib]FL-OH) to COc1cccc2c3c([nH]c12)[C@@H]1Oc2c(O)ccc4c2[C@@]12CCN(CC1CC1)[C@H](C4)[C@]2(O)C3, the Ki falls from greater than 1000 nM to 43 nM. The second binds more tightly here.

The molecules below were run against Kappa-type opioid receptor (Cavia porcellus) (UniProt P41144) (assay: Opioid receptor kappa 1 antagonistic activity was measured by the displacement of ethylketazocine in the guinea pig ileum at a concentration of 100 nM). Settings: not given.
Kappa-type opioid receptor (Cavia porcellus), sequence (P41144 whole entry): as above
Format: functional, tissue-based
Outline: (§3)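 Guinea pig ileum. Antagonist (nM, as stated on line) incubated 15 min before testing. Agonists: morphine (μ) and ethylketazocine (κ).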

In order of falling IC50 ratio:
1. COc1cccc2c3c([nH]c12)[C@@H]1Oc2c(O)ccc4c2[C@@]12CCN(CC1CC1)[C@H](C4)[C@]2(O)C3  1.5
2. Oc1ccc2c3c1O[C@H]1c4[nH]c5c(O)cccc5c4C[C@@]4(O)[C@@H](C2)N(CC2CC2)CC[C@]314  1.4
3. C=CCN(CC=C)[C@@H](Cc1ccc(O)cc1)C(=O)NC(C)(C)C(=O)NC(C)(C)C(=O)N[C@@H](Cc1ccccc1)C(=O)N[C@@H](CC(C)C)C(=O)O ({Tyr(Nα,Nα-allyl2)}-[Aib][Aib]FL-OH)  0.8

The molecules below were run against Delta-type opioid receptor (Mus musculus) (UniProt P32300) (assay: Antagonist potency was determined as the ratio of [antagonist] to (IC50 ratio-1) for opioid receptor delta 1). Settings: not given.
Delta-type opioid receptor (Mus musculus), sequence (P32300 whole entry): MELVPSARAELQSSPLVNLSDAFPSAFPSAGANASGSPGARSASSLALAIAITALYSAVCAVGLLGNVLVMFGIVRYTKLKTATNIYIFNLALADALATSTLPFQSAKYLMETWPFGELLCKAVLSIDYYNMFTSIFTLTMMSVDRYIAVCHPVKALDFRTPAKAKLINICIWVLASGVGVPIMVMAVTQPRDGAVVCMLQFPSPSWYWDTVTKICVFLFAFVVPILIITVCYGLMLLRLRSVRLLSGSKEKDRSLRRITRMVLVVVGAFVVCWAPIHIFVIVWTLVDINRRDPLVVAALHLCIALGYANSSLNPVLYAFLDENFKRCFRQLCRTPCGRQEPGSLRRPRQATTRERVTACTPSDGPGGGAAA
Format: functional
Outline: as §1

In order of rising Ke:
1. Oc1ccc2c3c1O[C@H]1c4[nH]c5c(O)cccc5c4C[C@@]4(O)[C@@H](C2)N(CC2CC2)CC[C@]314  0.42 nM
2. COc1cccc2c3c([nH]c12)[C@@H]1Oc2c(O)ccc4c2[C@@]12CCN(CC1CC1)[C@H](C4)[C@]2(O)C3  1.5 nM
3. C=CCN(CC=C)[C@@H](Cc1ccc(O)cc1)C(=O)NC(C)(C)C(=O)NC(C)(C)C(=O)N[C@@H](Cc1ccccc1)C(=O)N[C@@H](CC(C)C)C(=O)O ({Tyr(Nα,Nα-allyl2)}-[Aib][Aib]FL-OH)  69 nM

These molecules were tested against Delta-type opioid receptor (Mus musculus) (UniProt P32300) (assay: Opioid receptor delta 1 antagonistic activity was measured by the displacement of DADLE in the mouse vas deferens at a concentration of 100 nM). Settings: not given.
Format: functional
Outline: (§4)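 Mouse vas deferens. Antagonist (nM, as stated on line) incubated with the preparation 15 min before testing. δ agonist [D-Ala2,D-Leu5]enkephalin.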

In order of rising IC50 ratio:
1. C=CCN(CC=C)[C@@H](Cc1ccc(O)cc1)C(=O)NC(C)(C)C(=O)NC(C)(C)C(=O)N[C@@H](Cc1ccccc1)C(=O)N[C@@H](CC(C)C)C(=O)O ({Tyr(Nα,Nα-allyl2)}-[Aib][Aib]FL-OH)  15.6
2. COc1cccc2c3c([nH]c12)[C@@H]1Oc2c(O)ccc4c2[C@@]12CCN(CC1CC1)[C@H](C4)[C@]2(O)C3  66
3. Oc1ccc2c3c1O[C@H]1c4[nH]c5c(O)cccc5c4C[C@@]4(O)[C@@H](C2)N(CC2CC2)CC[C@]314  239

What follows are molecules tested against Kappa-type opioid receptor (Cavia porcellus) (UniProt P41144) (assay: Opioid receptor kappa antagonistic activity was measured by the displacement of ethylketazocine in the guinea pig ileum at a concentration of 100 nM). Settings: not given.
Format: functional, tissue-based
Outline: as §3

In order of falling IC50 ratio:
1. COc1cccc2c3c([nH]c12)[C@@H]1Oc2c(O)ccc4c2[C@@]12CCN(CC1CC1)[C@H](C4)[C@]2(O)C3  1.5
2. Oc1ccc2c3c1O[C@H]1c4[nH]c5c(O)cccc5c4C[C@@]4(O)[C@@H](C2)N(CC2CC2)CC[C@]314  1.4
3. C=CCN(CC=C)[C@@H](Cc1ccc(O)cc1)C(=O)NC(C)(C)C(=O)NC(C)(C)C(=O)N[C@@H](Cc1ccccc1)C(=O)N[C@@H](CC(C)C)C(=O)O ({Tyr(Nα,Nα-allyl2)}-[Aib][Aib]FL-OH)  0.8

Each molecule was assayed against Opioid receptors; mu & delta (Homo sapiens) (UniProt P41143+P35372) (assay: Selectivity ratio was determined from Ke value of Opioid receptor mu 1 and Opioid receptor delta 1). Settings: Cavia porcellus.
Opioid receptors; mu & delta (Homo sapiens), sequence (P35372 whole entry, looked up): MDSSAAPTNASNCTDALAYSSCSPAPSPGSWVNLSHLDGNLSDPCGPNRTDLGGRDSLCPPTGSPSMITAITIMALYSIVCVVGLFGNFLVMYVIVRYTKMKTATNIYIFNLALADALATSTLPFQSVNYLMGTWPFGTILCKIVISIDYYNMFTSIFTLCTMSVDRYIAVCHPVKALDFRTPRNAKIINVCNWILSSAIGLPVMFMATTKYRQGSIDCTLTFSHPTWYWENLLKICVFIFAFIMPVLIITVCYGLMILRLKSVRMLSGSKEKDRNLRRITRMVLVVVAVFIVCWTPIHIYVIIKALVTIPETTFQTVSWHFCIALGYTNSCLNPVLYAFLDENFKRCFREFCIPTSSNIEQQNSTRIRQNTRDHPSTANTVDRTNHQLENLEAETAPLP
Opioid receptors; mu & delta (Homo sapiens), sequence (P41143 whole entry, looked up): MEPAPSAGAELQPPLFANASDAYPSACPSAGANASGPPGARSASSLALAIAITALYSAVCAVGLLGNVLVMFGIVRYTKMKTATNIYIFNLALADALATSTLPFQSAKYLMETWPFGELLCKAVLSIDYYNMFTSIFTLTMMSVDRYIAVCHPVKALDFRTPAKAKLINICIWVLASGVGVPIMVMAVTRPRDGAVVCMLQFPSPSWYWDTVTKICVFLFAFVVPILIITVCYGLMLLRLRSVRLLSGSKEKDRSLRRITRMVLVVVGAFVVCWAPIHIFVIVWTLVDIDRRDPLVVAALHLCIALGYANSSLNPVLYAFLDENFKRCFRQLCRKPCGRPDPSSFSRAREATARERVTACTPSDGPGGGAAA
Format: protein assay
Outline: (§5)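 Ratios of Ke values, μ/δ or κ/δ. Each Ke = [antagonist]/(IC50 ratio − 1). δ from DADLE in mouse vas deferens; μ (morphine) and κ (ethylketazocine) in guinea pig ileum. 15 min antagonist preincubation, n ≥ 3.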

C=CCN(CC=C)[C@@H](Cc1ccc(O)cc1)C(=O)NC(C)(C)C(=O)NC(C)(C)C(=O)N[C@@H](Cc1ccccc1)C(=O)N[C@@H](CC(C)C)C(=O)O ({Tyr(Nα,Nα-allyl2)}-[Aib][Aib]FL-OH) and Oc1ccc2c3c1O[C@H]1c4[nH]c5c(O)cccc5c4C[C@@]4(O)[C@@H](C2)N(CC2CC2)CC[C@]314 cannot be ordered by Selectivity ratio: greater than 24 for the first, greater than 264 for the second.

For COc1cccc2c3c([nH]c12)[C@@H]1Oc2c(O)ccc4c2[C@@]12CCN(CC1CC1)[C@H](C4)[C@]2(O)C3, the Selectivity ratio was 32.

Each molecule was assayed against Opioid receptors; delta & kappa (Homo sapiens) (UniProt P41145+P41143) (assay: Selectivity ratio was determined from Ke value of Opioid receptor kappa 1 and Opioid receptor delta 1). Settings: Cavia porcellus.
Opioid receptors; delta & kappa (Homo sapiens), sequence (P41143 whole entry, looked up): as above
Opioid receptors; delta & kappa (Homo sapiens), sequence (P41145 whole entry, looked up): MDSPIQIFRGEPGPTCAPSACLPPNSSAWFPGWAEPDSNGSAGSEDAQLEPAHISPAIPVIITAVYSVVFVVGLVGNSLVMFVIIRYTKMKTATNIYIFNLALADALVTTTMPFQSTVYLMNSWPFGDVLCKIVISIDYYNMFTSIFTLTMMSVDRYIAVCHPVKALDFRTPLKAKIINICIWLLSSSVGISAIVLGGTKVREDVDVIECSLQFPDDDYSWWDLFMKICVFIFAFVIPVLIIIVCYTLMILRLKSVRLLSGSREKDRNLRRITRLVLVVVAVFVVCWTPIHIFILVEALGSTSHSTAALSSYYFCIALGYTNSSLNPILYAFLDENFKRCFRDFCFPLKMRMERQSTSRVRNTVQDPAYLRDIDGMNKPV
Format: protein assay
Outline: as §5

C=CCN(CC=C)[C@@H](Cc1ccc(O)cc1)C(=O)NC(C)(C)C(=O)NC(C)(C)C(=O)N[C@@H](Cc1ccccc1)C(=O)N[C@@H](CC(C)C)C(=O)O ({Tyr(Nα,Nα-allyl2)}-[Aib][Aib]FL-OH) and Oc1ccc2c3c1O[C@H]1c4[nH]c5c(O)cccc5c4C[C@@]4(O)[C@@H](C2)N(CC2CC2)CC[C@]314 cannot be ordered by Selectivity ratio: greater than 18 for the first, greater than 595 for the second.

For COc1cccc2c3c([nH]c12)[C@@H]1Oc2c(O)ccc4c2[C@@]12CCN(CC1CC1)[C@H](C4)[C@]2(O)C3, the Selectivity ratio was greater than 120.

What follows are molecules tested against Delta-type opioid receptor (Mus musculus) (UniProt P32300) (assay: Opioid receptor delta antagonistic activity was measured by the displacement of DADLE in the mouse vas deferens at a concentration of 100 nM). Settings: not given.
Format: functional
Outline: as §4

In order of rising IC50 ratio:
1. C=CCN(CC=C)[C@@H](Cc1ccc(O)cc1)C(=O)NC(C)(C)C(=O)NC(C)(C)C(=O)N[C@@H](Cc1ccccc1)C(=O)N[C@@H](CC(C)C)C(=O)O ({Tyr(Nα,Nα-allyl2)}-[Aib][Aib]FL-OH)  15.6
2. COc1cccc2c3c([nH]c12)[C@@H]1Oc2c(O)ccc4c2[C@@]12CCN(CC1CC1)[C@H](C4)[C@]2(O)C3  66
3. Oc1ccc2c3c1O[C@H]1c4[nH]c5c(O)cccc5c4C[C@@]4(O)[C@@H](C2)N(CC2CC2)CC[C@]314  239

Each molecule was assayed against T1, Kappa-type opioid receptor (assay: Binding affinity was measured by the displacement of [3H]- EK in guinea pig brain membrane of opioid receptor kappa). Settings: not given.
Format: cell membranes
Outline: as §2

Going from C=CCN(CC=C)[C@@H](Cc1ccc(O)cc1)C(=O)NC(C)(C)C(=O)NC(C)(C)C(=O)N[C@@H](Cc1ccccc1)C(=O)N[C@@H](CC(C)C)C(=O)O ({Tyr(Nα,Nα-allyl2)}-[Aib][Aib]FL-OH) to COc1cccc2c3c([nH]c12)[C@@H]1Oc2c(O)ccc4c2[C@@]12CCN(CC1CC1)[C@H](C4)[C@]2(O)C3, the Ki falls from greater than 1000 nM to 43 nM.

Each molecule was assayed against Kappa-type opioid receptor (Cavia porcellus) (UniProt P41144) (assay: Antagonist potency was determined as the ratio of [antagonist] to (IC50 ratio-1) for Opioid receptor kappa 1). Settings: not given.
Format: functional
Outline: as §1

C=CCN(CC=C)[C@@H](Cc1ccc(O)cc1)C(=O)NC(C)(C)C(=O)NC(C)(C)C(=O)N[C@@H](Cc1ccccc1)C(=O)N[C@@H](CC(C)C)C(=O)O ({Tyr(Nα,Nα-allyl2)}-[Aib][Aib]FL-OH) and Oc1ccc2c3c1O[C@H]1c4[nH]c5c(O)cccc5c4C[C@@]4(O)[C@@H](C2)N(CC2CC2)CC[C@]314 cannot be ordered by Ke: greater than 1250 nM for the first, greater than 250 nM for the second.

COc1cccc2c3c([nH]c12)[C@@H]1Oc2c(O)ccc4c2[C@@]12CCN(CC1CC1)[C@H](C4)[C@]2(O)C3 showed a Ke greater than 185 nM.

These molecules were tested against T2, Mu-type opioid receptor (Cavia porcellus, UniProt P97266) (assay: Binding affinity was measured by the displacement of [3H]- DAMGO in guinea pig brain membrane of Opioid receptor mu 1). Settings: not given.
T2 sequence (P97266 whole entry): as the sequence (P97266 whole entry) above
Format: cell membranes
Outline: as §2

Going from C=CCN(CC=C)[C@@H](Cc1ccc(O)cc1)C(=O)NC(C)(C)C(=O)NC(C)(C)C(=O)N[C@@H](Cc1ccccc1)C(=O)N[C@@H](CC(C)C)C(=O)O ({Tyr(Nα,Nα-allyl2)}-[Aib][Aib]FL-OH) to COc1cccc2c3c([nH]c12)[C@@H]1Oc2c(O)ccc4c2[C@@]12CCN(CC1CC1)[C@H](C4)[C@]2(O)C3, the Ki falls from greater than 1000 nM to 16 nM. The second binds more tightly here.

What follows are molecules tested against Mu-type opioid receptor (Cavia porcellus) (UniProt P97266) (assay: Opioid receptor mu 1 antagonistic activity was measured by the displacement of morphine in the guinea pig ileum at a concentration of 100 nM). Settings: not given.
Format: functional, tissue-based
Outline: as §3

In order of rising IC50 ratio:
1. C=CCN(CC=C)[C@@H](Cc1ccc(O)cc1)C(=O)NC(C)(C)C(=O)NC(C)(C)C(=O)N[C@@H](Cc1ccccc1)C(=O)N[C@@H](CC(C)C)C(=O)O ({Tyr(Nα,Nα-allyl2)}-[Aib][Aib]FL-OH)  0.6
2. Oc1ccc2c3c1O[C@H]1c4[nH]c5c(O)cccc5c4C[C@@]4(O)[C@@H](C2)N(CC2CC2)CC[C@]314  1.9
3. COc1cccc2c3c([nH]c12)[C@@H]1Oc2c(O)ccc4c2[C@@]12CCN(CC1CC1)[C@H](C4)[C@]2(O)C3  3

The molecules below were run against T2, Mu-type opioid receptor (assay: Binding affinity was measured by the displacement of [3H]- DAMGO in guinea pig brain membrane of opioid receptor mu). Settings: not given.
Format: cell membranes
Outline: as §2

Compared with C=CCN(CC=C)[C@@H](Cc1ccc(O)cc1)C(=O)NC(C)(C)C(=O)NC(C)(C)C(=O)N[C@@H](Cc1ccccc1)C(=O)N[C@@H](CC(C)C)C(=O)O ({Tyr(Nα,Nα-allyl2)}-[Aib][Aib]FL-OH), COc1cccc2c3c([nH]c12)[C@@H]1Oc2c(O)ccc4c2[C@@]12CCN(CC1CC1)[C@H](C4)[C@]2(O)C3 is lower in Ki: greater than 1000 nM for the first, 16 nM for the second. The second binds more tightly here.

These molecules were tested against Mu-type opioid receptor (Cavia porcellus) (UniProt P97266) (assay: Opioid receptor mu antagonistic activity was measured by the displacement of morphine in the guinea pig ileum at a concentration of 100 nM). Settings: not given.
Format: functional, tissue-based
Outline: as §3

In order of falling IC50 ratio:
1. COc1cccc2c3c([nH]c12)[C@@H]1Oc2c(O)ccc4c2[C@@]12CCN(CC1CC1)[C@H](C4)[C@]2(O)C3  3
2. Oc1ccc2c3c1O[C@H]1c4[nH]c5c(O)cccc5c4C[C@@]4(O)[C@@H](C2)N(CC2CC2)CC[C@]314  1.9
3. C=CCN(CC=C)[C@@H](Cc1ccc(O)cc1)C(=O)NC(C)(C)C(=O)NC(C)(C)C(=O)N[C@@H](Cc1ccccc1)C(=O)N[C@@H](CC(C)C)C(=O)O ({Tyr(Nα,Nα-allyl2)}-[Aib][Aib]FL-OH)  0.6
